Results: ChEMBL document CHEMBL4265975, “Synthesis, biological evaluation and molecular modeling of a novel series of fused 1,2,3-triazoles as potential anti-coronavirus agents” (Bioorg Med Chem Lett, 2018)

Experiments:
Human coronavirus 229E = test: Antiviral activity against Human coronavirus 229E infected in HEL cells assessed as reduction in virus-induced pathogenicity after 3 days by microscopic method; format: functional, organism-based; conditions: 72 h
[1] = Selectivity index, ratio of MCC for HEL cells to EC50 for acyclovir-resistant TK-defecient Herpes simplex virus 1 KOS infected in HEL cells; format: toxicity, cell-based; conditions: human, read-out: Selectivity Index
Summary of the method: (§1)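 SI is MCC divided by EC50. […] MCC was measured in parallel on HEL cells seeded at 5 x 10^3 cells/well, as the lowest concentration causing microscopically visible alteration of cell morphology. The top concentration tested was 100 µM.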

Human alphaherpesvirus 1 [2] = test: Antiviral activity against acyclovir-resistant TK-defecient Herpes simplex virus 1 KOS infected in human HEL cells assessed as inhibition of virus-induced cytopathic effect after 3 days by microscopic method; format: functional, organism-based; conditions: Human alphaherpesvirus 1, KOS, 72 h
Vaccinia virus = test: Antiviral activity against Vaccinia virus infected in human HEL cells assessed as inhibition of virus-induced cytopathic effect after 3 days by microscopic method; format: functional, organism-based; conditions: Orthopoxvirus vaccinia, 72 h
Human adenovirus 2 = test: Antiviral activity against Human adenovirus 2 infected in human HEL cells assessed as inhibition of virus-induced cytopathic effect after 3 days by microscopic method; format: functional, organism-based; conditions: Human mastadenovirus C, 72 h
Summary of the method: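 HEL cells were infected with adenovirus 2 for 2 h. Residual virus was then removed and the cells were incubated with medium containing graded compound concentrations for 3 days at 37°C. Virus-induced cytopathogenicity was scored microscopically.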

Human alphaherpesvirus 1 [3] = test: Antiviral activity against Herpes simplex virus 1 KOS infected in human HEL cells assessed as inhibition of virus-induced cytopathic effect after 3 days by microscopic method; format: functional, organism-based; conditions: Human alphaherpesvirus 1, KOS, 72 h
[4] = Selectivity index, ratio of MCC for HEL cells to EC50 for Human adenovirus 2 infected in HEL cells; format: toxicity, cell-based; conditions: read-out: Selectivity Index; summary of the method: as §1
[5] = Selectivity index, ratio of MCC for HEL cells to EC50 for Herpes simplex virus 2 strain G infected in HEL cells; format: toxicity, cell-based; conditions: human, read-out: Selectivity Index; summary of the method: as §1
[6] = Selectivity index, ratio of MCC for HEL cells to EC50 for Herpes simplex virus 1 KOS infected in HEL cells; format: toxicity, cell-based; conditions: human, read-out: Selectivity Index; summary of the method: as §1
[7] = Selectivity index, ratio of MCC for HEL cells to EC50 for Vaccinia virus infected in HEL cells; format: toxicity, cell-based; conditions: human, read-out: Selectivity Index; summary of the method: as §1
[8] = Cytotoxicity against HEL cells assessed as alteration in cell morphology after 3 days by microscopic method; format: cell-based; conditions: human
Summary of the method: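 HEL cells were seeded at 5 x 10^3 cells/well and exposed to graded compound concentrations, up to 100 μM, in parallel with the antiviral assay. Cell morphology was examined by light microscopy. MCC is the minimum concentration causing a microscopically detectable alteration of normal cell morphology.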

[9] = Selectivity index, ratio of MCC for HEL cells to EC50 for Human coronavirus 229E infected in HEL cells; format: toxicity, cell-based; conditions: read-out: Selectivity Index; summary of the method: as §1
Human alphaherpesvirus 2 = test: Antiviral activity against Human herpesvirus 2 strain G infected in human HEL cells assessed as inhibition of virus-induced cytopathic effect after 3 days by microscopic method; format: functional, organism-based; conditions: Human alphaherpesvirus 2, strain G, 72 h

Structure (SMILES)	EC50 (Human coronavirus 229E) [µM]	selectivity ratio [1]	EC50 (Human alphaherpesvirus 1 [2]) [µM]	EC50 (Vaccinia virus) [µM]	EC50 (Human adenovirus 2) [µM]	EC50 (Human alphaherpesvirus 1 [3]) [µM]	selectivity ratio [4]	selectivity ratio [5]	selectivity ratio [6]	selectivity ratio [7]	MCC at 72 h [8] [µM]	selectivity ratio [9]	EC50 (Human alphaherpesvirus 2) [µM]
CCOC(=O)C1(Cc2ccccc2)CN(c2ccccc2)Cc2nnn(Cc3ccc(Cl)c(Cl)c3)c21 (stereo not drawn)	> 100	> 8	> 100	> 100	> 100	> 100	> 8	> 8	> 8	> 8	> 100	> 8	> 100
CCOC(=O)C1(Cc2ccccc2)CN(c2ccccc2)Cc2nnn(Cc3cccc(Cl)c3)c21 (stereo not drawn)	> 100	> 8	> 100	> 100	> 100	> 100	> 8	> 8	> 8	> 8	> 100	> 8	> 100
CCOC(=O)C1(Cc2ccccc2)CN(c2ccccc2)Cc2nnn(CCCCCO)c21 (stereo not drawn)	> 100	> 8	> 100	> 100	> 100	> 100	> 8	> 8	> 8	> 8	> 100	> 8	> 100
CCOC(=O)C1(Cc2ccccc2)CN(c2ccccc2)Cc2nnn(Cc3cccc(F)c3)c21 (stereo not drawn)	> 100	> 8	> 100	> 100	> 100	> 100	> 8	> 8	> 8	> 8	≥ 100	> 8	> 100
CCOC(=O)C1(Cc2ccccc2)CN(c2ccccc2)Cc2nnn(Cc3c(F)cccc3Cl)c21 (stereo not drawn)	> 100	> 8	> 100	> 100	> 100	> 100	> 8	> 8	> 8	> 8	> 100	> 8	> 100
CCOC(=O)C1(Cc2ccc(F)cc2)CN(c2ccccc2)Cc2nnn(Cc3cccc(F)c3)c21 (stereo not drawn)	> 100	> 8	> 100	> 100	> 100	> 100	> 8	> 8	> 8	> 8	> 100	> 8	> 100
CCOC(=O)C1(Cc2ccc(F)cc2)CN(c2ccccc2)Cc2nnn(Cc3ccc(Cl)c(Cl)c3)c21 (stereo not drawn)	9.45	> 8	> 100	> 100	> 100	> 100	> 8	> 8	> 8	> 8	> 100	> 8	> 100
CCOC(=O)C1(Cc2ccccc2)CN(c2ccccc2)Cc2nnn(CCc3ccc(OC)cc3)c21 (stereo not drawn)	> 100	> 8	> 100	> 100	> 100	> 100	> 8	> 8	> 8	> 8	≥ 20	> 8	> 100
CCOC(=O)C1(Cc2ccccc2)CN(c2ccccc2)Cc2nnn(Cc3ccccc3Cl)c21 (stereo not drawn)	> 100	> 8	> 100	> 100	> 100	> 100	> 8	> 8	> 8	> 8	> 100	> 8	> 100
COc1ccccc1CCn1nnc2c1CCN(c1ccccc1)C2	> 100	> 8	> 100	> 100	> 100	> 100	> 8	> 8	> 8	> 8	≥ 100	> 8	> 100
CCOC(=O)C1(Cc2ccccc2)CN(c2ccccc2)Cc2nnn(Cc3ccc(Cl)cc3)c21 (stereo not drawn)	> 100	> 8	> 100	> 100	> 100	> 100	> 8	> 8	> 8	> 8	> 100	> 8	> 100
CCOC(=O)C1(Cc2ccccc2)CN(c2ccccc2)Cc2nnn(CCc3cc4ccccc4[nH]3)c21 (stereo not drawn)	9.45	> 8	> 100	> 100	> 100	> 100	> 8	> 8	> 8	> 8	> 100	> 8	> 100
COc1ccc(CCn2nnc3c2CCN(c2ccccc2)C3)cc1	> 100	> 8	> 100	> 100	> 100	> 100	> 8	> 8	> 8	> 8	> 100	> 8	> 100
CCCCCCCCn1nnc2c1C(Cc1ccccc1)(C(=O)OCC)CN(c1ccccc1)C2 (stereo not drawn)	> 100	> 8	> 100	> 100	> 100	> 100	> 8	> 8	> 8	> 8	≥ 20	> 8	> 100
CCOC(=O)C1(Cc2ccccc2)CN(c2ccccc2)Cc2nnn(Cc3ccc(F)cc3)c21 (stereo not drawn)	8.95	> 8	> 100	> 100	> 100	> 100	> 8	> 8	> 8	> 8	≥ 100	> 8	> 100
CCOC(=O)C1(Cc2ccccc2)CN(c2ccccc2)Cc2nnn(CCc3ccccc3OC)c21 (stereo not drawn)	> 100	> 8	> 100	> 100	> 100	> 100	> 8	> 8	> 8	> 8	≥ 100	> 8	> 100
CCOC(=O)C1(Cc2ccccc2)CN(c2ccccc2)Cc2nnn(Cc3ccco3)c21 (stereo not drawn)	> 100	> 8	> 100	> 100	> 100	> 100	> 8	> 8	> 8	> 8	100	> 8	> 100
c1ccc(N2CCc3c(nnn3CC3CC3)C2)cc1	> 100	> 8	> 100	> 100	> 100	> 100	> 8	> 8	> 8	> 8	> 100	> 8	> 100
Nc1nc2c(ncn2COCCO)c(=O)[nH]1 [ACYCLOVIR]	–	–	–	> 250	–	–	–	–	–	–	> 250	–	–
O=c1[nH]c(=O)n([C@H]2C[C@H](O)[C@@H](CO)O2)cc1/C=C/Br [BRIVUDINE]	–	–	–	3.8	–	–	–	–	–	–	> 250	–	–
Nc1ccn(C[C@@H](CO)OCP(=O)(O)O)c(=O)n1 [CIDOFOVIR]	–	–	2.8	85	22	4.5	–	–	–	–	> 250	–	3.4
Nc1nc2c(ncn2COC(CO)CO)c(=O)[nH]1 [GANCICLOVIR]	–	–	–	> 100	–	–	–	–	–	–	> 100	–	–
Nc1ccn([C@H]2CC[C@@H](CO)O2)c(=O)n1 [ZALCITABINE]	–	–	–	–	50	–	–	–	–	–	> 250	–	–
